From ChEMBL document CHEMBL3400098, “Aza follow-ups to BI 207524, a thumb pocket 1 HCV NS5B polymerase inhibitor. Part 1: Mitigating the genotoxic liability of an aniline metabolite” (Bioorg Med Chem Lett, 2015)

Experiments:
[1] = tested on: Hepatitis C virus; assay: Antiviral activity against Hepatitis C virus genotype 1a infected in human Huh cells assessed as inhibition of viral replication by RT-PCR-based replicon assay; format: functional, cell-based, Hepacivirus hominis; details: subtype 1a
Method in brief: (§1)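 HCV replicon EC50 determined in duplicate, using either a GT1b luciferase reporter read-out or RT-PCR quantification of replicon RNA.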

[2] = tested on: Cynomolgus monkey; assay: Dose normalized Cmax in cynomolgous monkey at 10 mg/kg, po and 2 mg/kg, iv; format: ADME, organism-based, Macaca fascicularis; details: in vivo
Method in brief: (§2)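 Cynomolgus monkeys fasted overnight, then given 10 mg/kg orally as a suspension in 0.5% methylcellulose, 0.3% Tween-80 and 1% NMP. IV bolus of 2 mg/kg in 70% PEG-400:30% water. Oral values normalized to 5 mg/kg. Plasma analysed by non-compartmental methods.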

[3] = tested on: Rattus norvegicus; assay: Dose normalized Cmax in rat at 10 mg/kg, po; format: ADME, organism-based; set-up: dose 10 mg/kg, route oral; details: in vivo
Method in brief: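 Rats dosed orally at 10 mg/kg as a suspension in 0.5% methylcellulose, 0.3% Tween-80 and 1% NMP. Plasma Cmax normalized to 5 mg/kg.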

[4] = Half life in dog liver microsomes at 2 uM; format: ADME, Canis lupus familiaris
Method in brief: (§3)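 Stability in liver microsomes with 2 µM initial compound concentration; half-life recorded.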

[5] = Half life in cynomolgous monkey liver microsomes at 2 uM; format: ADME, Macaca fascicularis; details: cynomolgus monkey; method in brief: as §3
[6] = Dose normalized bioavailability in cynomolgous monkey at 10 mg/kg, po and 2 mg/kg, iv; format: ADME, organism-based, Macaca fascicularis; details: cynomolgus monkey, in vivo, read-out: F/dose; method in brief: as §2
[7] = Bioavailability in rat at 5 mg/kg, po and 2 mg/kg, iv; format: ADME, organism-based; details: in vivo
Method in brief: (§4)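 Animals fasted overnight. Oral dose given as a suspension in 0.5% methylcellulose, 0.3% Tween-80 and 1% NMP. IV bolus of 2 mg/kg given in 70% PEG-400:30% water. N = 3 per dose and per route. Plasma kept on ice, spun at 4 °C and stored at about −20 °C. Calibration standards prepared in blank plasma, LOQ 7 ng/mL. Non-compartmental analysis.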

[8] = tested on: Hepatitis C virus; assay: Antiviral activity against Hepatitis C virus genotype 1b infected in human Huh cells assessed as inhibition of viral replication by RT-PCR-based replicon assay; format: functional, cell-based, Hepacivirus hominis; method in brief: as §1
[9] = tested on: Cynomolgus monkey; assay: Dose normalized AUC in cynomolgous monkey at 10 mg/kg, po and 2 mg/kg, iv; format: ADME, organism-based, Macaca fascicularis; details: in vivo; method in brief: as §2
[10] = tested on: Cynomolgus monkey; assay: Dose normalized half life in cynomolgous monkey at 10 mg/kg, po and 2 mg/kg, iv; format: ADME, organism-based, Macaca fascicularis; details: in vivo; method in brief: as §2
[11] = Ratio of drug up take in liver to plasma of rat at 5 mg/kg, po measured at 6 hrs post dose; format: ADME, organism-based; set-up: dose 5 mg/kg, route oral
[12] = tested on: Cynomolgus monkey; assay: Dose normalized volume of distribution at steady state in cynomolgous monkey at 10 mg/kg, po and 2 mg/kg, iv; format: ADME, organism-based, Macaca fascicularis; details: in vivo; method in brief: as §2
[13] = Permeability coefficient, Kp for ratio of drug uptake in liver to plasma in rat; format: ADME
[14] = Half life in dog at 5 mg/kg, po and 2 mg/kg, iv; format: ADME, organism-based, Canis lupus familiaris; details: in vivo; method in brief: as §4
[15] = Bioavailability in dog at 5 mg/kg, po and 2 mg/kg, iv; format: ADME, organism-based, Canis lupus familiaris; details: in vivo; method in brief: as §4
[16] = Inhibition of Hepatitis C virus genotype 1b C-terminal truncated NS5B RNA dependent RNA polymerase delta21 expressed in Escherichia coli by scintillation proximity assay; set-up: species or system Hepatitis C virus subtype 1b
Method in brief: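 Biochemical polymerase inhibition using a C-terminally truncated GT1b NS5BΔ21 construct. Values are the mean of duplicate measurements (n ≥ 2).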

[17] = AUC in dog at 5 mg/kg, po and 2 mg/kg, iv; format: ADME, organism-based, Canis lupus familiaris; details: plasma; method in brief: as §4
[18] = AUC in rat at 5 mg/kg, po and 2 mg/kg, iv; format: ADME, organism-based; details: plasma; method in brief: as §4
[19] = Cmax in dog at 5 mg/kg, po and 2 mg/kg, iv; format: ADME, organism-based, Canis lupus familiaris; details: in vivo; method in brief: as §4
[20] = Cmax in rat at 5 mg/kg, po and 2 mg/kg, iv; format: ADME, organism-based; details: in vivo; method in brief: as §4
[21] = tested on: Hepatitis C virus; assay: Antiviral activity against Hepatitis C virus genotype 1b infected in human Huh cells assessed as inhibition of viral replication by luciferase reporter assay; format: functional, cell-based, Hepacivirus hominis; method in brief: as §1
[22] = Clearance in cynomolgous monkey at 2 mg/kg, iv; format: ADME, organism-based, Macaca fascicularis; set-up: dose 2 mg/kg, route intravenous; details: cynomolgus monkey, in vivo; method in brief: as §4
[23] = Half life in rhesus monkey liver microsomes at 2 uM
[24] = Clearance in dog at 2 mg/kg, iv; format: ADME, organism-based, Canis lupus familiaris; set-up: dose 2 mg/kg, route intravenous; details: in vivo; method in brief: as §4
[25] = Volume of distribution at steady state in rat at 5 mg/kg, po and 2 mg/kg, iv; format: ADME, organism-based; details: in vivo, read-out: Vdss; method in brief: as §4
[26] = tested on: Macaca mulatta; assay: Cmax in rhesus monkey at 5 mg/kg, po and 2 mg/kg, iv; details: in vivo
[27] = tested on: Macaca mulatta; assay: Bioavailability in rhesus monkey at 5 mg/kg, po and 2 mg/kg, iv; details: in vivo
[28] = Cytotoxicity against human HuH7 cells assessed as reduction in cell viability by MTT assay; format: cell-based; details: Huh-7 cells, read-out: TC50 (the source's name)
Method in brief: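 Cytotoxicity (TC50) measured by MTT read-out in the Huh-7 cell line.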

[29] = Clearance in rhesus monkey at 2 mg/kg, iv; details: in vivo
[30] = Clearance in rat at 2 mg/kg, iv; format: ADME, organism-based; set-up: dose 2 mg/kg, route intravenous; details: in vivo; method in brief: as §4
[31] = Lipophilicity, log D of the compound at pH 7.4; format: physicochemical; details: buffer
[32] = Half life in rat at 5 mg/kg, po and 2 mg/kg, iv; format: ADME, organism-based; details: in vivo; method in brief: as §4
[33] = Half life in rat liver microsomes at 2 uM; format: ADME; method in brief: as §3
[34] = Ratio of drug up take in liver to plasma of rat at 5 mg/kg, po measured at 8 hrs post dose; format: ADME, organism-based; set-up: dose 5 mg/kg, route oral
Method in brief: (§5)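 Rats fasted overnight, then given a single compound orally at 5 mg/kg in 0.5% methylcellulose, 0.3% Tween-80 and 1% NMP. Plasma Cmax measured. Liver/plasma concentration ratio taken at 8 h for single-compound dosing.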

[35] = tested on: Macaca mulatta; assay: Volume of distribution at steady state in rhesus monkey at 5 mg/kg, po and 2 mg/kg, iv; details: in vivo, read-out: Vdss
[36] = tested on: Macaca mulatta; assay: Half life in rhesus monkey at 5 mg/kg, po and 2 mg/kg, iv; details: in vivo
[37] = tested on: Macaca mulatta; assay: AUC in rhesus monkey at 5 mg/kg, po and 2 mg/kg, iv; details: plasma
[38] = Volume of distribution at steady state in dog at 5 mg/kg, po and 2 mg/kg, iv; format: ADME, organism-based, Canis lupus familiaris; details: in vivo, read-out: Vdss; method in brief: as §4
[39] = Cmax in rat at 5 mg/kg, po; format: ADME, organism-based; set-up: dose 5 mg/kg, route oral; details: in vivo; method in brief: as §5
[40] = Half life in human liver microsomes at 2 uM; format: ADME; method in brief: as §3
[41] = Permeability from apical to basolateral side of human Caco2 cells; format: ADME, cell-based; details: Caco-2, read-out: permeability
Method in brief: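 Caco-2 permeability measured in the apical-to-basolateral direction, reported in cm/s.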

[42] = Ratio of drug up take in liver to plasma of rat at 4 mg/kg, po as cassette dosing measured at 2 hrs post dose; format: ADME, organism-based; set-up: dose 4 mg/kg, route oral
Method in brief: (§6)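 Cassette dosing: a mixture of 4 compounds, each at 4 mg/kg, given orally to 2 fasted rats in 0.5% methylcellulose, 0.3% Tween-80 and 1% NMP. Plasma sampled at 1 and 2 h. Liver/plasma ratio determined at 2 h.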

[43] = Plasma concentration in rat at 4 mg/kg, po as cassette dosing measured at 1 hr post dose; format: ADME, organism-based; set-up: dose 4 mg/kg, route oral; method in brief: as §6
[44] = Plasma concentration in rat at 4 mg/kg, po as cassette dosing measured at 2 hrs post dose; format: ADME, organism-based; set-up: dose 4 mg/kg, route oral; method in brief: as §6

CCOc1cc(NC(=O)C2(NC(=O)c3ccc4c(C5CCCC5)c(-c5ncc(Cl)cn5)n(C)c4c3)CCC2)ccc1/C=C/C(=O)O
EC50 [1]: 0.029 µM | Cmax/dose [2]: 4.8 µM | Cmax/dose [3]: 3.2 µM | half-life at 2 µM [4]: 2.92 h | half-life at 2 µM [5]: 1.6 h | bioavailability [6]: 72% | bioavailability [7]: 19% | EC50 [8]: 0.011 µM | AUC/dose [9]: 26 µM·h | t1/2/dose [10]: 3 h | Kp at 6 h [11]: 5.5 | Vdss/dose [12]: 0.6 L/kg | Kp [13]: 5.5 | half-life [14]: 4.5 h | bioavailability [15]: 29% | IC50 [16]: 0.084 µM | AUC [17]: 38 µM·h | AUC [18]: 9.6 µM·h | Cmax [19]: 4.1 µM | Cmax [20]: 3.2 µM | EC50 [21]: 0.013 µM | clearance [22]: 3.6 mL/min/kg

CCOc1nc(NC(=O)C2(NC(=O)c3ccc4c(C5CCCC5)c(-c5ncc(Cl)cn5)n(C)c4c3)CCC2)ccc1/C=C/C(=O)O
EC50 [1]: 0.027 µM | half-life at 2 µM [23]: 0.533 h | clearance [24]: 0.9 mL/min/kg | Vd [25]: 0.28 L/kg | Cmax [26]: 2.6 µM | bioavailability [27]: 11% | half-life at 2 µM [4]: 3.65 h | CC50 [28]: 56 µM | clearance [29]: 1.5 mL/min/kg | bioavailability [7]: 42% | EC50 [8]: 0.014 µM | clearance [30]: 3.1 mL/min/kg | logD [31]: > 5.9 | half-life [32]: 1.5 h | Kp [13]: 2.6 | half-life at 2 µM [33]: 1.85 h | half-life [14]: 6.1 h | bioavailability [15]: 40% | IC50 [16]: 0.085 µM | AUC [17]: 56 µM·h | Kp at 8 h [34]: 2 | AUC [18]: 17 µM·h | Vd [35]: 0.06 L/kg | half-life [36]: 2 h | Cmax [19]: 10 µM | Cmax [20]: 5.8 µM | AUC [37]: 8.9 µM·h | Vd [38]: 0.28 L/kg | Cmax [39]: 5.9 µM | EC50 [21]: 0.015 µM

CCOc1cc(NC(=O)C2(NC(=O)c3ccc4c(C5CCCC5)c(-c5ncc(Cl)cn5)n(C)c4c3)CCC2)ncc1/C=C/C(=O)O
half-life at 2 µM [40]: 2.42 h | CC50 [28]: > 10 µM | Papp A→B [41]: 15 ×10⁻⁶ cm/s | logD [31]: 3 | half-life at 2 µM [33]: 1.73 h | IC50 [16]: 0.085 µM | Cmax [39]: 1.8 µM | EC50 [21]: 0.033 µM

CCOc1cc(NC(=O)C2(NC(=O)c3ccc4c(C5CCCC5)c(-c5ncc(Cl)cn5)n(C)c4c3)CCC2)cnc1/C=C/C(=O)O
Kp at 2 h [42]: 5 | half-life at 2 µM [40]: 4.58 h | CC50 [28]: > 10 µM | Papp A→B [41]: 7.5 ×10⁻⁶ cm/s | logD [31]: 3.9 | concentration at 1 h [43]: 0.4 µM | concentration at 2 h [44]: 0.1 µM | half-life at 2 µM [33]: 2.38 h | IC50 [16]: 0.11 µM | EC50 [21]: 0.02 µM
